Data set [1] deals with T1, Peroxisome proliferator-activated receptor gamma (Mus musculus) (UniProt P37238).
T1 sequence (whole entry): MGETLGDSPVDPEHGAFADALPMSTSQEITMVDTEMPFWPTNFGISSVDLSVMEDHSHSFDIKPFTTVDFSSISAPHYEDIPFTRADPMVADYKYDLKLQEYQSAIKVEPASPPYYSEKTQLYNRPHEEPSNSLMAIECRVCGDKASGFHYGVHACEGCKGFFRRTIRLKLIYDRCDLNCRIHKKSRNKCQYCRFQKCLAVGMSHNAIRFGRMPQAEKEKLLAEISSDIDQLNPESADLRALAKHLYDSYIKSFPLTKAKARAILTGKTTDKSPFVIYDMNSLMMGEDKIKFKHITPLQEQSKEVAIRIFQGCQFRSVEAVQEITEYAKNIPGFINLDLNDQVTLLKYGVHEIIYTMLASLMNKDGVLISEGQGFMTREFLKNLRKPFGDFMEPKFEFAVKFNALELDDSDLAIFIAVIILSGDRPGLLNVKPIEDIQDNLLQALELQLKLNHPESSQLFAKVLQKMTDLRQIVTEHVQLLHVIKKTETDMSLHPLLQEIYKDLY
The experiment in a line: Transactivation of PPARgamma in mouse C2C12 cells assessed as increase in GLUT-4 mediated 2-NBDG uptake at 5 to 20 uM at 4 hrs by fluorescence assay. It is filed as cell-based. The essentials:
(§1)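 Uptake was run in C2C12 myotubes (4 days in DMEM/1% FBS) kept in serum-free DMEM. 2-NBDG 10 μM and compound (DMSO solution) were added together for the stated time. Medium was then discarded, and cells were washed twice with PBS and scraped in ice-cold PBS. Cell-associated 2-NBDG was read by fluorescence at Ex/Em 475/550 nm, under basal or insulin-stimulated conditions.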

Data set [2] concerns the target T1, Peroxisome proliferator-activated receptor gamma (Mus musculus). The data set can be described thus: Transactivation of PPARgamma in mouse C2C12 cells assessed as increase in GLUT-4 mediated 2-NBDG uptake at 4 hrs by fluorescence assay. It is filed as cell-based. The essentials: as §1
Data set [3] has the same target. The data set can be described thus: Transactivation of PPARgamma in mouse C2C12 cells assessed as increase in GLUT-4 mediated insulin-induced 2-NBDG uptake at 4 hrs by fluorescence assay. It is filed as cell-based. The essentials: as §1
For data set [4] the target is unchanged. The experiment in a line: Transactivation of PPARgamma in mouse C2C12 cells assessed as increase in GLUT-4 mediated 2-NBDG uptake at 10 uM after 2 to 8 hrs by fluorescence assay. It is filed as cell-based. The essentials:
as §1

The target is the same in data set [5]. The data set can be described thus: Transactivation of PPARgamma in mouse C2C12 cells assessed as increase in GLUT-4 levels in at 1 to 10 uM after 6 hrs by ELISA. It is filed as cell-based. An outline of the steps:
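Myotubes were differentiated from C2C12 myoblasts over 4 days in DMEM plus 1% FBS, then treated 6 h in serum-free DMEM at 1 and 10 μM, with rosiglitazone 10 μM as reference. Cells were PBS-washed and lysed, and lysates were spun 20 min at 13000g, 4 °C. GLUT-4 in the supernatant was quantified by mouse GLUT-4 ELISA.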
In general terms: In an ELISA, binding on a coated surface is turned into a signal by an enzyme label.

Data set [6] shares this target. The data set can be described thus: Transactivation of PPARgamma in mouse C2C12 cells assessed as increase in GLUT-4 mediated 2-NBDG uptake at 10 uM after 6 hrs by fluorescence assay. It is filed as cell-based. The essentials:
as §1

The species entered for data set [7] is Mus musculus. The experiment in a line: Cytotoxicity against mouse C2C12 cells assessed as cell viability at 1 to 20 uM after 4 hrs by MTT assay. To be noted: c2c12, 4 h. It is filed as toxicity, cell-based. The essentials: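 C2C12 myoblasts differentiated to myotubes in DMEM with 1% FBS, changed daily for 4 days, then seeded in 96-well plates. Cells were exposed to test compound for 4 h, with digitonin 100 μg/mL as positive control. MTT reagent was added, then DMSO, and absorbance was read at 565 nm as viability.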

In data set [8] the target is T1, Peroxisome proliferator-activated receptor gamma (Mus musculus). The experiment in a line: Transactivation of PPARgamma in mouse C2C12 cells at 1 to 10 uM after 24 hrs by DR-1 luciferase reporter gene assay. It is filed as cell-based. The essentials: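 C2C12 myotubes were transiently co-transfected with a DR-1 luciferase reporter and a PPARγ expression vector. Six hours after transfection, the medium was replaced with fresh medium containing the agonist. Luciferase activity was measured 24 h later by kit assay.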

The source made the active and inactive calls. The calls are words filed in the database; no cut-off is given here.

In the case of `O=C(OC[C@H]1O[C@@H](Oc2cc(O)cc(O)c2)[C@H](O)[C@@H](O)[C@@H]1O)[C@H]1[C@H](c2ccc(O)cc2)[C@H](C(=O)OC[C@H]2O[C@@H](Oc3cc(O)cc(O)c3)[C@H](O)[C@@H](O)[C@@H]2O)[C@H]1c1ccc(O)cc1`, the result in data set [1], in data set [4], in data set [5], in data set [6] and in data set [8] was Active. The Activity result in data set [2] was “Dose-dependent effect”; in data set [3], “Dose-dependent effect”; in data set [7], “Non-Toxic”. In the case of `O=C(/C=C/c1ccc(O)cc1)O[C@H]1[C@H](O)[C@@H](O)[C@H](Oc2cc(O)cc(O)c2)O[C@@H]1CO`, the outcome in data set [6] was Active. As to `O=C(OC[C@H]1O[C@@H](Oc2cc(O)cc(O)c2)[C@H](O)[C@@H](O)[C@@H]1O)[C@H]1[C@H](C(=O)OC[C@H]2O[C@@H](Oc3cc(O)cc(O)c3)[C@H](O)[C@@H](O)[C@@H]2O)[C@H](c2ccc(O)cc2)[C@H]1c1ccc(O)cc1`, the result in data set [6] was Active. As for `O=C(/C=C/c1ccc(O)cc1)O[C@H]1[C@H](Oc2cc(O)cc(O)c2)O[C@H](CO)[C@@H](O)[C@@H]1O`, the outcome in data set [6] was Active. Turning to `O=C(/C=C\c1ccc(O)cc1)O[C@H]1[C@H](Oc2cc(O)cc(O)c2)O[C@H](CO)[C@@H](O)[C@@H]1O`, the outcome in data set [6] was Active. Same read-out and setting: under `CC(=O)c1c(O)cc(O)cc1O[C@@H]1O[C@H](COC(=O)/C=C/c2ccc(O)cc2)[C@@H](O)[C@H](O)[C@H]1O` stands “Active”; under `O=C(/C=C/c1ccc(O)cc1)OC[C@H]1O[C@@H](Oc2cc(O)cc(O)c2)[C@H](O)[C@@H](O)[C@@H]1O`, “Active”; under `O=C(/C=C/c1ccc(O)cc1)O[C@@H]1[C@@H](O)[C@H](Oc2cc(O)cc(O)c2)O[C@H](CO)[C@H]1O`, “Active”. For the compound `CC(=O)c1c(O)cc(O)cc1O[C@@H]1O[C@H](COC(=O)/C=C\c2ccc(O)cc2)[C@@H](O)[C@H](O)[C@H]1O`, in data set [6], the outcome was Active.

For the origin of these results see ChEMBL document CHEMBL3853279, “Tadehaginosides A-J, Phenylpropanoid Glucosides from Tadehagi triquetrum, Enhance Glucose Uptake via the Upregulation of PPARγ and GLUT-4 in C2C12 Myotubes” (J Nat Prod, 2016).
